Data set [1] concerns HeLa. Description: Antiproliferative activity against human HeLa cells after 24 hrs by cell titer 96 aqueous non-radioactive cell proliferation assay. The format is functional, cell-based. In outline: (§1)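 Cells kept in high-glucose DMEM with 10% FBS and 1% penicillin/streptomycin at 37°C, 5% CO2. They were exposed for 24 h to compound in serum-free DMEM, with final EtOH ≤0.1% (ethanol stocks made fresh). Viability was read by MTS absorbance against vehicle-treated controls; n=4 per group.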

The nature of data set [2]: Toxicity in athymic nude mouse xenografted with human HeLa cells assessed as effect on neurological function at 40 ug, administered intra-tumorally every day for 14 days. The conditions noted are these: in vivo, other, 336 h. On the technique in general: A xenograft is tissue or cells of one species grown in another, often human tumour cells in immunodeficient mice.
In the next data set the test system is NCI-H460. Description: Antiproliferative activity against human NCI-H460 cells after 24 hrs by cell titer 96 aqueous non-radioactive cell proliferation assay. In kind it is functional, cell-based. The following applies: NCI-H460, 24 h. In outline: as §1
For data set [3], the system named is HeLa. Description: Potency index, ratio of capsazepine IC50 to compound IC50 for antiproliferative activity against human HeLa cells. The format is functional.
The test system of data set [4] is HeLa. Description: Antitumor activity against human HeLa cells xenografted in athymic nude mouse assessed as tumor volume at 40 ug, administered intra-tumorally every day for 14 days (reference value: 562 mm3). The format is functional.
The subject of another data set is PC-3. Description: Antiproliferative activity against human PC3 cells after 24 hrs by cell titer 96 aqueous non-radioactive cell proliferation assay. The conditions noted are these: PC-3, 24 h. In kind it is functional, cell-based. In outline: as §1
For another data set, the system named is HSC-3. Description: Antiproliferative activity against human HSC3 cells after 24 hrs by cell titer 96 aqueous non-radioactive cell proliferation assay. In kind it is functional, cell-based. The conditions noted are these: HSC-3, 24 h. In outline: as §1
Data set [5] has as its target Transient receptor potential cation channel subfamily V member 1 (Homo sapiens) (UniProt Q8NER1). Description: Agonist activity at TRPV1 (unknown origin) expressed in CHO cells assessed as increase in calcium influx at 1 uM by Calcium 6 dye-based FLIPR assay. The format is cell-based. In outline:
(§2)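 CHO cells stably overexpressing TRPV1, grown at 37°C in 5% CO2. 9x10³ cells per well, loaded with Calcium 6 dye for 2 h. Dose-response curves were run, then compounds at 1 μM were compared with 100 nM capsaicin as the positive control and 1 μM CPZ as the negative control. Calcium influx was read as the change in fluorescence at 535 nm; n=3 per group.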

Data set [6] is described as follows: Toxicity in athymic nude mouse xenografted with human HeLa cells assessed as decrease in body weight at 40 ug, administered intra-tumorally every day for 14 days. The conditions noted are these: in vivo, other, 336 h.
Data set [7] in a line: Toxicity in athymic nude mouse xenografted with human HeLa cells assessed as effect on motor functions at 40 ug, administered intra-tumorally every day for 14 days. The following applies: in vivo, other, 336 h.
The target of data set [8] is Transient receptor potential cation channel subfamily V member 1 (Homo sapiens) (UniProt Q8NER1). Description: Antagonist activity at TRPV1 (unknown origin) expressed in CHO cells assessed as inhibition of capsaicin-induced increase in calcium influx at 1 uM pretreated before 100 nM capsaicin addition by Calcium 6 dye-based FLIPR assay. In kind it is cell-based. The procedure, abridged:
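CHO-TRPV1 cells, 9x10³ per well, loaded with Calcium 6 dye for 2 h. Cells were pretreated with 1 μM compound, then challenged with 100 nM capsaicin. TRPV1 inhibition was judged from the change in fluorescence at 535 nm.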

The next data set deals with MDA-MB-231. Description: Antiproliferative activity against human MDA231 cells after 24 hrs by cell titer 96 aqueous non-radioactive cell proliferation assay. The format is functional, cell-based. The following applies: MDA-MB-231, 24 h. In outline: as §1
Data set [9] can be described thus: Toxicity in athymic nude mouse xenografted with human HeLa cells assessed as effect on mobility at 40 ug, administered intra-tumorally every day for 14 days. The following applies: in vivo, other, 336 h.
Data set [10] in a line: Toxicity in athymic nude mouse xenografted with human HeLa cells assessed as effect on respiration at 40 ug, administered intra-tumorally every day for 14 days. The following applies: in vivo, other, 336 h.
Data set [11] in a line: Toxicity in athymic nude mouse xenografted with human HeLa cells assessed as effect on adjacent non-malignant tissues at 40 ug, administered intra-tumorally every day for 14 days. The following applies: in vivo, other, 336 h.
Data set [12] deals with Transient receptor potential cation channel subfamily V member 1 (Homo sapiens) (UniProt Q8NER1). Description: Agonist activity at TRPV1 (unknown origin) expressed in CHO cells assessed as increase in calcium influx by Calcium 6 dye-based FLIPR assay. In kind it is cell-based. In outline: as §2

Active and inactive are the calls of the source. No cut-off for these calls is given here.

Sequence of Transient receptor potential cation channel subfamily V member 1 (Homo sapiens) (Q8NER1 whole entry): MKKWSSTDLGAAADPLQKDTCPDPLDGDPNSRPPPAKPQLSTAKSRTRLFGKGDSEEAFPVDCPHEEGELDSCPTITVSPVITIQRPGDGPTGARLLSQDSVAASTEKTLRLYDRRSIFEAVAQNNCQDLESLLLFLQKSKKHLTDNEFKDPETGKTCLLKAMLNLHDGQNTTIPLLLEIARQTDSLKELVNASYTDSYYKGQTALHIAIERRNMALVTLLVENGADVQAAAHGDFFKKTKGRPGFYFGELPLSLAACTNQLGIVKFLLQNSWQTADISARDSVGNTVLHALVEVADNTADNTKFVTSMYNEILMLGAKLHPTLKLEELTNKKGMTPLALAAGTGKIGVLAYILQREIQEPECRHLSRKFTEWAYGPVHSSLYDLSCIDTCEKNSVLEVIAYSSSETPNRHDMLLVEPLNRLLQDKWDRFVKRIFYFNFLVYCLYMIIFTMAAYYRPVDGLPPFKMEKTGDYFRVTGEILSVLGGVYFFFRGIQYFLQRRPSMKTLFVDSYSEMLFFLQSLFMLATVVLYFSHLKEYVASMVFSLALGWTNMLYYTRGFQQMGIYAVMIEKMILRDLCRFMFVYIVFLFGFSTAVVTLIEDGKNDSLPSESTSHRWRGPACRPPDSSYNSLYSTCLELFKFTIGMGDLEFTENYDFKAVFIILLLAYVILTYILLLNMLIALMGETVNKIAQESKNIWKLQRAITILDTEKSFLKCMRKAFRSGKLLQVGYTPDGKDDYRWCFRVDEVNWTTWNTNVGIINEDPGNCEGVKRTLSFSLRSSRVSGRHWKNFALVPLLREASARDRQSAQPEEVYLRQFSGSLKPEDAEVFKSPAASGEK

Take `Oc1cc2c(cc1O)CN(C(=S)NCCc1ccc(F)cc1)CC2`: the IC50 (usually the point on the concentration scale where inhibition reaches its midpoint) in the data set on HeLa [1] came to 25 µM.
The same measure, in the same setting: next, `Oc1cc2c(cc1O)C(c1ccccc1)N(C(=S)NCCc1ccc(F)cc1)CC2` (configuration not stated): 17 µM; `Oc1ccc2c(c1)CN(C(=S)NCCc1ccc(Cl)cc1)CCC2`: 50 µM.
On the same count and under the same terms, next, `COc1cc2c(cc1OC)CN(C(=S)NCCc1ccc(Cl)cc1)CC2`: greater than 100 µM; `CC(C)C1c2cc(O)c(O)cc2CCN1C(=S)NCCc1ccc(Cl)cc1Cl` (configuration not stated): 46 µM; `Oc1cc2c(cc1O)C(c1ccccc1)N(C(=S)NCCc1ccccc1)CC2` (configuration not stated): 25 µM.
On the same count and under the same terms, next, `Oc1cc2c(cc1O)C(c1ccccc1)N(C(=S)NCCc1ccc(Cl)cc1Cl)CC2` (configuration not stated): 20 µM.
For `COc1cc2c(cc1OC)CN(C(=O)NCCc1ccc(Cl)cc1)CC2`, the IC50 in the data set on HeLa [1] is greater than 100 µM.
Regarding `COc1ccc2c(c1)CCCN(C(=S)NCCc1ccc(Cl)cc1)C2`, the IC50 with HeLa [1] is greater than 100 µM.
On the same count and under the same terms, next, `COc1ccc(CN(C)C(=O)NCCc2ccc(Cl)cc2)cc1OC`: greater than 30 µM; `COc1ccc(CCNC(=S)N2CCc3cc(O)c(O)cc3C2c2ccccc2)cc1` (configuration not stated): 24 µM.
The same measure, in the same setting: for `O=C(NCCc1ccc(Cl)cc1)N1CCc2cc(O)c(O)cc2C1` the value was 15 µM; for `Oc1cc2c(cc1O)C(c1ccccc1)N(C(=S)NCCc1ccc(Cl)cc1)CC2` (configuration not stated), less than 5 µM; for `CC(C)C1c2cc(O)c(O)cc2CCN1C(=S)NCCc1ccc(F)cc1` (configuration not stated), 28 µM.
The same measure, in the same setting: for `CN(Cc1ccc(O)c(O)c1)C(=S)NCCc1ccc(Cl)cc1` the value was greater than 100 µM; for `CN(Cc1ccc(O)c(O)c1)C(=O)NCCc1ccc(Cl)cc1`, 30 µM; for `Oc1cc2c(cc1O)CN(C(=S)NCCc1ccc(Cl)cc1)C2`, 85 µM.
Take `CC(C)C1c2cc(O)c(O)cc2CCN1C(=S)NCCc1ccc(Cl)cc1` (configuration not stated): the IC50 in the data set with HeLa [1] is 55 µM.
As to `COc1ccc(CCNC(=S)N2CCc3cc(O)c(O)cc3C2)cc1`, the IC50 in the data set on HeLa [1] is greater than 100 µM.
Regarding `CC(C)C1c2cc(O)c(O)cc2CCN1C(=S)NCc1ccccc1` (configuration not stated), in the data set on HeLa [1], the IC50 turned out to be 35 µM.
In the case of `Oc1cc2c(cc1O)CN(C(=S)NCCc1ccc(Cl)cc1Cl)CC2`, the IC50 with HeLa [1] was found to be 30 µM.
Same read-out and setting: for `Oc1cc2c(cc1O)CN(C(=S)NCCc1ccc(Cl)cc1)CCC2` [CAPSAZEPINE] the value was 30 µM.
Still for that read-out and setting: for `CN(CCc1ccc(O)c(O)c1)C(=S)NCCc1ccc(Cl)cc1` the value was 30 µM; for `CN(CCc1ccc(O)c(O)c1)C(=O)NCCc1ccc(Cl)cc1`, greater than 30 µM.
Regarding `Oc1cc2c(cc1O)C(c1ccccc1)N(C(=S)NCc1ccccc1)CC2` (configuration not stated), the Activity entry in [2] was “Non-Toxic”; in the data set on HeLa [4] it was 283 mm3; in [6] it was “Non-Toxic”; in data set [7], “Non-Toxic”; in [9], “Non-Toxic”; in data set [10], “Non-Toxic”. In data set [11], the Activity result is reported as “Non-Toxic”. The IC50 with NCI-H460 is 42 µM; with PC-3, 2.5 µM; in the data set with HSC-3 it was 2 µM; with HeLa [1], less than 5 µM; with MDA-MB-231 it was 32 µM. Moreover, the “Ratio IC50” value in the data set with HeLa [3] came to 6. Besides, the result in [5] was inactive. Also, in [8], the inhibition result is “inactive”.
`Oc1ccc2c(c1)CCCN(C(=S)NCCc1ccc(Cl)cc1)C2`: in the data set with HeLa [1], the IC50 was 65 µM.
Same read-out and setting: next, `Oc1cc2c(cc1O)CN(C(=S)NCc1ccccc1)CC2`: greater than 100 µM.
Regarding `CC(C)C1c2cc(O)c(O)cc2CCN1C(=S)NCCc1ccccc1` (configuration not stated), the IC50 with HeLa [1] amounted to 67 µM.
For the compound `Oc1cc2c(cc1O)CN(C(=S)NCCc1ccc(Cl)cc1)CC2`, the Activity entry in data set [2] was “Non-Toxic”; in the data set with HeLa [4] it was 351 mm3; in [6], “Non-Toxic”; in data set [7], “Non-Toxic”; in data set [12] it was “Dose-dependent effect”; in data set [9] it was “Non-Toxic”. The Activity result in data set [10] and in data set [11] was “Non-Toxic” throughout. Also, the IC50 in the data set on NCI-H460 is 23 µM; in the data set with PC-3, 13 µM; in the data set on HSC-3, 20 µM; with HeLa [1] it was less than 10 µM; in the data set on MDA-MB-231 it was 5 µM.
On to `Oc1cc2c(cc1O)CN(C(=S)NCCc1ccccc1)CC2`, for which the IC50 in the data set on HeLa [1] is 25 µM.
Still for that read-out and setting: for `COc1ccc2c(c1)CN(C(=S)NCCc1ccc(Cl)cc1)CCC2` the value was greater than 100 µM.

(Values after ChEMBL document CHEMBL4371051, “Synthesis and SAR of novel capsazepine analogs with significant anti-cancer effects in multiple cancer types” (Bioorg Med Chem, 2019).)
